From PubChem
Hits are enriched below; roughly 3.7% of the tested compounds scored in any of these assays.
Kir21 block – inhibitors of mouse Kir2.1 inward-rectifier potassium channel; Inward rectifier potassium channel 2 (Mus musculus), P35561; HEK293-Kir2.1, FluxOR thallium flux fluorescence; stronger effect = lower value; B-score at 10 µM; 0.85% of 310,000 active; AID 1672, 2009;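 active = fluorescence ratio B-score at or below minus 3 SD of library scores, with starting-brightness B-score within 2 SD, cut at about -4.2 in these data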;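 note: channel flux triggered by added potassium and thallium sulfate stimulus; B-score of peak minus minimum fluorescence over baseline after thallium stimulus; more negative B-score means stronger Kir2.1 block with less thallium influx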
KCNK9 inh – KCNK9 potassium channel inhibitors, primary screen, HEK293 cells, thallium flux. Potassium channel subfamily K member 9 (Homo sapiens), Q9NPC2. FluxOR thallium flux fluorescence; stronger effect = lower value. 1.2% of 310,000 active. B-score at 10 µM;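 active = ratio B-score over 3 SD below the library mean, with starting fluorescence within 5 SD of its mean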;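 note: negative B-score means less thallium flux so channel inhibition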
KCNQ1 pot – potentiators or activators of KCNQ1 channel, primary screen, cell-based, thallium flux, high-throughput; Potassium voltage-gated channel subfamily KQT member 1 (Homo sapiens), P51787; CHO-K1 KCNQ1, thallium flux FluxOR fluorescence; stronger effect = higher value; B-score at 10 µM; 0.35% of 310,000 active;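 active = fluorescence ratio B-score, a plate-corrected score, at least three library SD, with initial intensity B-score within 5 SD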
Target sequence (P51787 whole entry, looked up): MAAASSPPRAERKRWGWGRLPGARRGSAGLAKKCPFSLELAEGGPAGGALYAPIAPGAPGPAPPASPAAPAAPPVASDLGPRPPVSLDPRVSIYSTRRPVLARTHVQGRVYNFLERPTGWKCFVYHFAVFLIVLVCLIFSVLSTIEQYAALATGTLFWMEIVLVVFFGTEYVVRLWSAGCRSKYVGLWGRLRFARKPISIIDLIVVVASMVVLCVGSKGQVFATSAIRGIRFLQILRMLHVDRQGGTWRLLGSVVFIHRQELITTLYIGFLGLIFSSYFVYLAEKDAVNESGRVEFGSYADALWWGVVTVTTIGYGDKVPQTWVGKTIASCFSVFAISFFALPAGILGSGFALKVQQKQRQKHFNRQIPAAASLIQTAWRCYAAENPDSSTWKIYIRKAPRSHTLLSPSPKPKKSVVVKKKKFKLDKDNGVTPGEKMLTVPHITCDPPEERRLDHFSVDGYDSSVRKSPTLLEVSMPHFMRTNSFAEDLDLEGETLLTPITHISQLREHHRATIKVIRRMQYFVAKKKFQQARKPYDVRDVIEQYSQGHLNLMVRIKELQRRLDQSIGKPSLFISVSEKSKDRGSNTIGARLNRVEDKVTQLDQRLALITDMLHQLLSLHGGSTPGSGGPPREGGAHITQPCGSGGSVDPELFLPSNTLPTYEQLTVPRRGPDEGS
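assay system = KCNQ1-transfected CHO-K1 cells | medium = assay buffer with matched DMSO | probe or stimulus = depolarizing K+/Tl+ stimulus, K2SO4 and Tl2SO4 each 12.5 mM in 5x stock | dosing = single dose | incubation = dye 90 min, compound 20 min, room temperature | detection = kinetic FluxOR fluorescence, 10 s baseline plus 110 s post-stimulus | evaluation = ratio B score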
hERG rescue – hERG rescue from dofetilide block, primary screen, cell-based, CHO-hERG, FluxOR thallium flux, dofetilide IC70 | activation (rescue from dofetilide block), less the hit threshold, % at 10 µM | 0.51% of 310,000 active | Voltage-gated inwardly rectifying potassium channel KCNH2 (Homo sapiens), Q12809 | dofetilide IC70 present;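 active = activation above the mean of controls blocked by dofetilide plus 5 SD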;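 note: thallium influx through hERG after potassium depolarization seen as dye fluorescence rise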
KCNQ1 inh – inhibitors of human KCNQ1 channel, primary screen, cell-based, thallium flux, high-throughput; Potassium voltage-gated channel subfamily KQT member 1 (Homo sapiens), P51787; CHO-K1 KCNQ1, FluxOR thallium flux fluorescence; stronger effect = higher value; 1.3% of 310,000 active; B-score at 10 µM;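 active = compounds whose thallium flux B-score, printed positive for inhibition, exceeds three library SD while starting fluorescence stays within three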;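 note: channel opened by potassium depolarization with thallium stimulus after 20 min compound exposure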
KCNK3 block – human KCNK3 channel inhibitors, primary screen, CHO cells, FluxOR thallium flux, B-score | Potassium channel subfamily K member 3 (Homo sapiens), O14649 | B-score at 10 µM | FluxOR fluorescence; stronger effect = lower value | 0.84% of 340,000 active;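 active = B-score under library mean minus 4 SD, starting fluorescence ratio at most library mean plus 5 SD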;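 note: more negative B-score means stronger inhibition of thallium flux through KCNK3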
KCNQ1 inh valid – KCNQ1 potassium channel inhibitors, confirmation, cell-based, Tl flux, duplicate; AID 588353, 2011; inhibition, % at 10 µM; 93% of 1,600 active; shares compounds with KCNQ1 inh; KCNQ1 cell line, FluxOR thallium flux fluorescence;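 active = primary screen active, with duplicate mean exceeding buffer control mean plus 3 SD of buffer wells, cut at about 28% in these data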;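 note: 0% = buffer control ratio and 100% = XE991 inhibitor control ratio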
CHO Tl flux – thallium flux effects in parental CHO cells, counter-screen for KCNQ1 inhibitor project, cell-based, Tl flux; shares compounds with KCNQ1 inh; parental CHO-K1, FluxOR thallium flux fluorescence ratio; stronger effect = lower value; zero means no signal rise above baseline; fluorescence ratio (Tl flux) at 10 µM; 21% of 1,600 active; AID 588366, 2011;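 active = mean of duplicate thallium-flux fluorescence ratios in parental host cells more than 5 SD below the buffer control mean, cut at about 0.38 in these data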;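 note: ratio is peak minus minimum fluorescence divided by baseline fluorescence; actives read low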
KCNQ1 ephys val – KCNQ1 channel inhibitors, confirmation, orthogonal assay, cell-based, automated electrophysiology; shares compounds with KCNQ1 inh; KCNQ1-CHO cells, automated patch clamp current; calls only at 10 µM; 20% of 490 active;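 active = KCNQ1 current drop exceeding 3 SD of negative control wells, seen in both duplicate runs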;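 note: steady state current during a 2 s step from -80 to +40 mV; negative values mean current inhibition and positive values mean potentiation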
KCNQ2 spec – KCNQ2 channel inhibition, selectivity assay for KCNQ1 inhibitor project, cell-based; shares compounds with KCNQ1 inh; KCNQ2 cells, FluxOR thallium flux fluorescence; inhibition, % at 10 µM; 71% of 1,600 active; AID 651746, 2012;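 active = mean percent inhibition of the KCNQ2 thallium signal more than 5 SD above the buffer-only control wells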;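 note: KCNQ2 expressed in CHO cells; 0% = buffer control wells and 100% = XE-991 inhibitor control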
KCNQ1-KCNE1 inh – KCNQ1/KCNE1 channel inhibition, selectivity assay for KCNQ1 inhibitor project, CHO-K1 cells, thallium flux, FluxOR; FluxOR thallium flux fluorescence; 77% of 1,600 active; inhibition, % at 10 µM; shares compounds with KCNQ1 inh;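 active = mean percent inhibition of duplicate wells above the buffer-only control mean plus 3 SD of those controls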;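 note: 0% = buffer only wells and 100% = XE-991 inhibitor control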
KCNK9 block conf – KCNK9 potassium channel inhibitors, confirmation, HEK293 cells, thallium flux, duplicate | 43% of 4,900 active | AID 492992, 2010 | FluxOR thallium flux fluorescence | shares compounds with KCNK9 inh | inhibition, % at 10 µM;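 active = thallium signal inhibited by more than 5 SD of the compound-free buffer control wells, on both duplicate plates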;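 note: 0% = assay buffer control wells without compound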
Kir21 sel – mouse Kir2.1 channel inhibition, confirmation, selectivity assay for KCNK9 modulator project, cell-based, HEK293, thallium flux. shares compounds with KCNK9 inh. Kir2.1 cells, FluxOR thallium flux fluorescence. inhibition, % at 10 µM. 4% of 4,900 active;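 active = thallium signal drop more than 5 SD beyond the mean of the no-compound control wells, seen in both duplicate plates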;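 note: signal is fluorescence rise after thallium addition divided by baseline fluorescence; plate controls were assay buffer only for no effect and full block by chlorpromazine control for full effect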
HEK293 Tl ctr – thallium flux in non-induced HEK293 cells, confirmation, counter-screen for KCNK9 inhibitor project, cell-based, second counter screen, non-induced KCNK9-HEK293. shares compounds with KCNK9 inh. FluxOR thallium flux. inhibition, % at 10 µM. 40% of 4,900 active. AID 492997, 2010;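 active = thallium signal drop beyond 5 SD of the untreated control mean, on both duplicate plates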;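 note: plate controls were buffer only IC0 wells for no effect and SID17386958 at its maximal inhibitory level for full effect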
KCNK3 confirm – retest of human KCNK3 channel inhibitors, confirmation, CHO cells, FluxOR thallium flux, triplicate; FluxOR fluorescence; 0% buffer, 100% carvedilol maximal block; 99% of 2,400 active; ratio percent of control, % at 10 µM; shares compounds with KCNK3 block;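 active = ratio percent of control, averaged over triplicates, above buffer control mean plus 5 SD, cut at about 64% in these data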;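 note: ratio is the fluorescence rise from min to max over baseline after thallium stimulus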
KCNK3 uninduced – thallium flux inhibition in non-induced cells, primary screen, counter-screen for KCNK3 inhibitor project, cell-based, non-induced KCNK3 line, FluxOR thallium, triplicate. shares compounds with KCNK3 block. thallium flux ratio (lower = more inhibition) at 10 µM. 40% of 2,400 active. non-induced KCNK3 parental cells; stronger effect = lower value. AID 651747, 2012;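 active = thallium flux ratio, averaged over three wells, more than 5 SD below the buffer control mean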;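 note: host cells are CHO cells without KCNK3 induction; ratio is peak minus trough fluorescence over baseline then normalized to buffer controls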
Active calls of the source: *; i = inactive; . = no result shown; + = active, no number.

SMILES	Kir21 block	KCNK9 inh	KCNQ1 pot	hERG rescue	KCNQ1 inh	KCNK3 block	KCNQ1 inh valid	CHO Tl flux	KCNQ2 spec	KCNQ1-KCNE1 inh	KCNK3 confirm	KCNK3 uninduced	others
CCN(CC)S(=O)(=O)c1ccc2oc(SCc3ccc(F)cc3)nc2c1	-1.01	-8.71*	i	-12.2	9*	-11.1*	82.5*	0.447	80.0%*	102.5%*	100.3*	i	KCNK9 block conf=36.0%*;Kir21 sel=i;HEK293 Tl ctr=41.0%*
O=C(NC1CC1)c1cccc(NC(=O)C2CCCC2)c1	.	.	.	.	.	i	.	.	.	.	.	.
Cc1ccsc1C(=O)C1CCCN(Cc2cccn2-c2ccc(Cl)cn2)C1 (centres undefined)	-4.59*	i	i	-25.6	9*	-9.07*	91.5*	0.43	71.7%*	57.5%*	127.3*	0.136*	KCNQ1 ephys val=+
c1ccc(N2CCN(c3nc(NCc4ccco4)c4ccccc4n3)CC2)cc1	1.44	i	i	-26.0	12*	-12*	144.0*	0.352*	114.3%*	192.0%*	139.7*	0.11*
CCOc1ccc(S(=O)(=O)N(CC)CC(=O)NCc2ccncc2)cc1C	-0.39	i	i	-3.5	i	i	.	.	.	.	.	.
NC(=O)c1ccsc1NC(=O)COC(=O)Cc1cccc2ccccc12	0.69	i	i	-30.9	9*	-8.92*	110.0*	0.314*	103.7%*	+	115.7*	i
CCOC(=O)C1=C(C)N=c2s/c(=C/c3ccc(OCC(=O)O)cc3)c(=O)n2C1c1cc(OC)c(OC)c(OC)c1 (centres undefined)	0.99	i	i	-6.7	i	i	.	.	.	.	.	.
CC1(CCc2ccccc2)NC(=S)N(c2ccc(Cl)cc2)N1 (centres undefined)	0.68	i	i	-5.9	i	i	.	.	.	.	.	.
CCN(CC)S(=O)(=O)c1cc(NC(=O)C(C)N2CCc3ccccc32)ccc1C (centres undefined)	1.88	i	i	-13.8	i	i	.	.	.	.	.	.
CC(C)OCCCNc1nc(-c2ccccc2)nc2ccccc12	1.56	i	i	-23.8	7*	-10.2*	87.5*	0.475	116.7%*	152.0%*	122.7*	i	KCNQ1 ephys val=i
COc1ccc(Nc2nc(-c3cccc(OC)c3O)nc3ccccc23)cc1	-0.07	i	i	-4.2	7*	-9.92*	167.5*	0.303*	116.0%*	+	133.0*	0.146*
COc1cc(C)ccc1NC(=O)Cc1csc(NC(=O)Nc2ccccc2OC)n1	-0.78	-8.83*	i	-21.7	17*	-13*	115.0*	0.49	121.3%*	171.5%*	133.3*	i	KCNQ1 ephys val=i;KCNK9 block conf=28.0%*;Kir21 sel=i;HEK293 Tl ctr=24.0%*
Cn1c(CCCOc2ccc(Cl)cc2Cl)nnc1SCC(=O)Nc1ccc(F)c(Cl)c1	1.49	i	i	-8.9	i	i	.	.	.	.	.	.	KCNK9 block conf=i;Kir21 sel=i;HEK293 Tl ctr=i
O=c1[nH]cccc1-c1nc2ccccc2n1Cc1cccc(F)c1	1.5	i	i	-8.7	i	i	.	.	.	.	.	.
Cc1ccccc1NC(=O)c1ccc(Cn2cc([N+](=O)[O-])cn2)o1	-0.27	i	i	-2.7	i	i	.	.	.	.	.	.
O=C1CCCC/C1=C\Nc1ccc(S(=O)(=O)Nc2cnc3ccccc3n2)cc1	1.81	i	i	-0.4	i	i	.	.	.	.	.	.
CC(CC(=O)N(C)c1c(N)n(Cc2ccccc2)c(=O)[nH]c1=O)c1ccccc1 (centres undefined)	2.23	i	i	-9.7	i	i	.	.	.	.	.	.
Cc1cccc(C)c1NC(=O)c1cccc2c1C(=O)N(C1CCCCC1)C2	0.9	-19.3*	i	-19.6	6*	-15.4*	74.5*	0.443	104.7%*	129.0%*	125.7*	0.154*	KCNK9 block conf=52.5%*;Kir21 sel=i;HEK293 Tl ctr=36.0%*
Cc1ccc(C(C)C)cc1OCC(=O)NC1CCCCCCC1	-3.37	i	i	-7.9	9*	-9.98*	115.5*	0.422	i	113.0%*	114.0*	i	KCNQ1 ephys val=i
